The test system of assay [1] is Ileum. The assay can be described thus: Antispasmodic activity in guinea pig ileum assessed as inhibition of acetylcholine-induced smooth muscle contraction. Format: functional, Cavia porcellus. In a few lines: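 Ileum from male albino guinea pigs (300-450 g) in Krebs-Henseleit solution, 1 g tension, 10 mL bath, 38.5 °C, 95% O2/5% CO2. After 0.5 h equilibration, checked with 3 µM ACh three times. Samples (10, 30, 100 µM) added noncumulatively 20 min before 3 µM ACh. Contraction recorded isotonically, expressed as % of untreated ACh height. IC50 calculated. Mean ± SEM, 4-5 animals. DMSO <1% final.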

For assay [2], the system named is Ileum. The assay can be described thus: Antispasmodic activity in guinea pig ileum assessed as inhibition of electrically-induced smooth muscle contraction. The class given is functional, Cavia porcellus. In a few lines:
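Male albino guinea-pig ileum (300-450 g) held under 1 g tension in Krebs-Henseleit at 38.5 °C, gassed 95% O2/5% CO2. Transmural stimulation through platinum ring electrodes: supramaximal 38.6 V, 0.2 Hz, 0.3 ms square pulses. Once twitch was stable, compounds added cumulatively at 10, 30, 100 µM. Isotonic recording, contraction as % of control. IC50 calculated. Mean ± SEM from 4-5 animals. DMSO vehicle <1% final.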

In the case of `O=C1OC[C@H](Cc2ccc3c(c2)OCO3)[C@H]1Cc1ccc2c(c1)OCO2` [HINOKININ], the IC50 (commonly the concentration at which inhibition is half-maximal) was found to be 27.3 µM in assay [1] and 69.8 µM in assay [2].

Take `C=C1C[C@@]23CC[C@H]4[C@@](C)(CCC[C@]4(C)C(=O)O)[C@@H]2CCC1C3`: the IC50 in assay [1] was found to be 25.4 µM; in assay [2], 28.2 µM.

For `COc1cc(C[C@H]2C(=O)OC[C@@H]2Cc2ccc3c(c2)OCO3)ccc1O`, the results for the IC50 in assay [1] and in assay [2] were 26.8 µM and 58.3 µM, respectively.

With `CC1(C)CCC[C@]2(C)[C@@H]1CC[C@@]13C[C@H](CC[C@H]12)[C@@](O)(CO)C3`, the IC50 in assay [1] and in assay [2] was greater than 100 µM throughout.

Turning to `OC[C@H](Cc1ccc2c(c1)OCO2)[C@H](CO)Cc1ccc2c(c1)OCO2` [DIHYDROCUBEBIN], the IC50 is 40.4 µM in assay [1] and greater than 100 µM in assay [2].

As for `CC1(C)CCC[C@]2(C)[C@@H]1CC[C@]13C=C(CO)[C@@H](CC[C@H]12)C3`, the IC50 is greater than 100 µM in assay [1] and 34.1 µM in assay [2].

Turning to `CC1(C)CCC[C@]2(C)[C@@H]1CC[C@]13C=C(COC4OC[C@H](Cc5ccc6c(c5)OCO6)[C@H]4Cc4ccc5c(c4)OCO5)[C@@H](CC[C@H]12)C3` (some centres undefined), the IC50 in assay [1] and in assay [2] was greater than 100 µM each time.

Consider `COc1ccc(CCN(C)CCCC(C#N)(c2ccc(OC)c(OC)c2)C(C)C)cc1OC` (centres undefined) [VERAPAMIL], for which the IC50 was found to be 0.28 µM in assay [1] and 0.25 µM in assay [2].

As to `COc1cccc2c1cc([N+](=O)[O-])c1c(C(=O)O)cc3c(c12)OCO3` [ARISTOLOCHIC ACID], the IC50 in assay [1] is greater than 100 µM; in assay [2], 64 µM.

On to `COc1cc2c(cc1C)C(=O)CCC2C` (single isomer, unassigned; (+)), for which the IC50 in assay [1] is 89.8 µM; in assay [2], greater than 100 µM.

Turning to `COc1cc(C[C@H]2CO[C@@H](O)[C@@H]2Cc2ccc3c(c2)OCO3)ccc1O`, the IC50 in assay [1] is 39.5 µM; in assay [2] it was 52.8 µM.

For the compound `O[C@H]1OC[C@H](Cc2ccc3c(c2)OCO3)[C@H]1Cc1ccc2c(c1)OCO2`, the values for the IC50 in assay [1] and in assay [2] were 23.6 µM and 51.6 µM, respectively.

For the origin of these results see ChEMBL document CHEMBL1155046, “Chemical constituents of Aristolochia constricta: antispasmodic effects of its constituents in guinea-pig ileum and isolation of a diterpeno-lignan hybrid” (2008).
